We go through 9 compounds from ChEMBL document CHEMBL3785077 (J Med Chem, 2016).

Data set [1] concerns the target Cholinesterase (Equus caballus) (UniProt P81908). The data set is described as follows: Pseudo-irreversible inhibition of equine serum butyrylcholinesterase assessed as carbamoylation rate of inhibitor from reversible enzyme inhibitor complex to carbamoylated enzyme using p-nitrophenyl butyrate as substrate preincubated for 5 to 40 mins followed by substrate addition by double reciprocal plot analysis.

Data set [2] has as its target T1, Cholinesterase (Equus caballus, UniProt P81908). The data set is described as follows: Inhibition of equine serum butyrylcholinesterase using […] as substrate preincubated for 30 mins followed by substrate addition measured after 2.5 mins by Ellman's spectrophotometric method. A digest of the protocol:
(§1)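 Ellman assay at 25 °C in phosphate buffer pH 8.0. Enzyme (AChE from human erythrocytes, BChE from equine or human serum; 2.5 units/mL stock with 2 mg/mL BSA) and DTNB (0.3 mM in assay) preincubated with compound from ethanol stocks (1 nM−1 mM in assay). Ethanol control, triplicates, IC50 from activity vs log concentration.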
On the technique in general: DTNB colorimetry detects thiols as they appear.

The target in data set [3] is Cholinesterase (Equus caballus) (UniProt P81908). The data set can be described thus: Pseudo-irreversible inhibition of equine serum butyrylcholinesterase assessed as half life for carbamoylated enzyme using […] as substrate preincubated for 1 hr followed by 1000 fold dilution. The method in brief: (§2)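 Enzyme incubated 1 h with inhibitor at a fully inhibiting concentration, then diluted 1:1000 in assay buffer. Activity measured by Ellman assay at various times after dilution, with uninhibited enzyme treated the same way as control. First-order fit of activity recovery gives k4.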
Sequence of Cholinesterase (Equus caballus) (P81908 whole entry): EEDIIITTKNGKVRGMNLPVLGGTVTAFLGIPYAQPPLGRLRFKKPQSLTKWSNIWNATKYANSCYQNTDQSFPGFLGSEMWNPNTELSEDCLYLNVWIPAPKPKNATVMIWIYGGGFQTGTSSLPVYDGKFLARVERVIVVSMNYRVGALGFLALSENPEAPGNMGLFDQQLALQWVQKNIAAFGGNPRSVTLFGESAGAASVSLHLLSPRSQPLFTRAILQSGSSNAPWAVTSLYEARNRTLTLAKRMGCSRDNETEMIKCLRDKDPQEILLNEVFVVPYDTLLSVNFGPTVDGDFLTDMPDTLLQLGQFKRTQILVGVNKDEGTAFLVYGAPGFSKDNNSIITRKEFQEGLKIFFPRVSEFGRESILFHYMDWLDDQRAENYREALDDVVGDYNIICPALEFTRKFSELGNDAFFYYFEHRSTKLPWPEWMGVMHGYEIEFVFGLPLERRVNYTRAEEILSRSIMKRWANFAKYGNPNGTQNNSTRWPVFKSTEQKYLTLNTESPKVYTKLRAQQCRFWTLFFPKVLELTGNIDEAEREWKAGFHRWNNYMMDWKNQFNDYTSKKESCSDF

Data set [4] has the same target. The data set can be described thus: Pseudo-irreversible inhibition of equine serum butyrylcholinesterase assessed as ratio of carbamoylation rate of inhibitor to apparent affinity between enzyme and inhibitor at equilibrium state using p-nitrophenyl butyrate as substrate preincubated for 5 to 40 mins followed by substrate addition by double reciprocal plot analysis.

Data set [5] shares this target. The data set can be described thus: Pseudo-irreversible inhibition of equine serum butyrylcholinesterase assessed as decarbamoylation rate using […] as substrate preincubated for 1 hr followed by 1000 fold dilution. A digest of the protocol:
as §2

For data set [6] the target is unchanged. The data set can be described thus: Pseudo-irreversible inhibition of equine serum butyrylcholinesterase assessed as apparent affinity between enzyme and inhibitor at equilibrium state using p-nitrophenyl butyrate as substrate preincubated for 5 to 40 mins followed by substrate addition by double reciprocal plot analysis.
Data set [7] has as its system HT-22. The data set can be described thus: Neuroprotective activity against glutamate-induced oxycytotic cell death in mouse HT22 cells assessed as cell viability at 5 to 25 uM after 24 hrs by MTT assay. It is filed as functional, cell-based. The method in brief: (§3)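 Murine hippocampal HT-22 cells in high-glucose DMEM with 10% heat-inactivated FCS, 37 °C, 5% CO2. […] MTT 3 h, SDS lysis, absorbance at 560 nm, viability as % of untreated cells.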
(Formazan colour is commonly taken as a measure of viable cells.)

Data set [8] has as its target Cholinesterase (Homo sapiens, UniProt P06276). The data set is described as follows: Inhibition of human butyrylcholinesterase using […] as substrate preincubated for 30 mins followed by substrate addition measured after 2.5 mins by Ellman's spectrophotometric method. The method in brief: (§4)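 Ellman assay at 25 °C in phosphate buffer pH 8.0. Enzyme (AChE from human erythrocytes, BChE from equine or human serum; 2.5 units/mL stock with 2 mg/mL BSA) and DTNB (0.3 mM in assay) preincubated with compound from ethanol stocks (1 nM−1 mM in assay). Acetyl- or butyrylthiocholine added (452 μM in assay), absorbance at 412 nm after 2.5 min. Ethanol control, triplicates, IC50 from activity vs log concentration.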

A short description of data set [9]: Neurotoxicity against mouse HT22 cells assessed as cell viability up to 10 uM after 24 hrs by MTT assay. As to conditions: read-out: Activity. Format: toxicity, cell-based, HT-22. The method in brief:
as §3

Data set [10] is described as follows: Antioxidant activity assessed as trolox equivalents of AAPH radical scavenging activity preincubated for 15 mins followed by AAPH addition measured every 60 secs for 90 mins by ORAC assay. As to conditions: 1.5 h. Format: physicochemical. A digest of the protocol: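 ORAC-FL: compound (1−5 μM) with fluorescein (300 nM final) in 75 mM phosphate buffer pH 7.4, 15 min at 37 °C, then AAPH (12 mM final). Fluorescence read every 60 s for 90 min (ex 485/em 535 nm). […] Samples in quadruplicate, ≥4 independent runs.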

Data set [11] has as its target T2, Acetylcholinesterase (Homo sapiens, UniProt P22303). The data set can be described thus: Inhibition of human acetylcholinesterase using […] as substrate at 100 uM preincubated for 4.5 mins followed by substrate addition measured after 2.5 mins by Ellman's spectrophotometric method.
Data set [12] concerns the target T2, Acetylcholinesterase. The data set is described as follows: Inhibition of human acetylcholinesterase using […] as substrate preincubated for 30 mins followed by substrate addition measured after 2.5 mins by Ellman's spectrophotometric method. The method in brief: as §1
Data set [13] can be described thus: Neurotoxicity against mouse HT22 cells assessed as decrease in cell viability at 25 uM after 24 hrs by MTT assay. Format: toxicity, cell-based. Conditions: ht-22, 24 h. A digest of the protocol:
as §3

In data set [14] the target is T2, Acetylcholinesterase. The data set can be described thus: Inhibition of human acetylcholinesterase using […] as substrate at 10 uM preincubated for 4.5 mins followed by substrate addition measured after 2.5 mins by Ellman's spectrophotometric method.
For data set [15], the target named is T2, Acetylcholinesterase. The data set can be described thus: Inhibition of human acetylcholinesterase using […] as substrate at 50 uM preincubated for 4.5 mins followed by substrate addition measured after 2.5 mins by Ellman's spectrophotometric method.
In data set [16] the target is T1, Cholinesterase. The data set can be described thus: Inhibition of equine serum butyrylcholinesterase using […] as substrate preincubated for 4.5 mins followed by substrate addition measured after 2.5 mins by Ellman's spectrophotometric method. The method in brief:
as §4

The subject of data set [17] is HT-22. The data set is described as follows: Neuroprotective activity against glutamate-induced oxycytotic cell death in mouse HT22 cells assessed as cell viability at 25 uM after 24 hrs by MTT assay. Format: functional, cell-based. A digest of the protocol:
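Murine hippocampal HT-22 cells in high-glucose DMEM with 10% heat-inactivated FCS, 37 °C, 5% CO2. MTT (4 mg/mL in PBS, diluted 1:10 in medium) for 3 h, lysis in 10% SDS pH 4.1, absorbance 560 nm; viability as % of untreated cells.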

Data set [18] can be described thus: Neurotoxicity against mouse HT22 cells assessed as cell viability at 1 and 5 uM after 24 hrs by MTT assay. Conditions: ht-22, 24 h. It is filed as toxicity, cell-based. The method in brief:
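HT-22 murine hippocampal cells grown in high-glucose DMEM plus 10% heat-inactivated FCS at 37 °C, 5% CO2. After 24 h culture in plates, treated 24 h with compound (DMSO ≤0.1% final) without glutamate. Viability read by MTT (3 h), SDS lysis buffer pH 4.1, absorbance at 560 nm, given as percent of untreated control.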

The subject of data set [19] is HT-22. The data set is described as follows: Neuroprotective activity against glutamate-induced oxycytotic cell death in mouse HT22 cells assessed as cell viability at 5 uM after 24 hrs by MTT assay. Format: functional, cell-based. A digest of the protocol:
(§5)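 Murine hippocampal HT-22 cells in high-glucose DMEM with 10% heat-inactivated FCS, 37 °C, 5% CO2. […] MTT (4 mg/mL in PBS, diluted 1:10 in medium) for 3 h, lysis in 10% SDS pH 4.1, absorbance 560 nm; viability as % of untreated cells.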

Data set [20] concerns HT-22. The data set can be described thus: Neuroprotective activity against glutamate-induced oxycytotic cell death in mouse HT22 cells assessed as cell viability at 1 uM after 24 hrs by MTT assay. It is filed as functional, cell-based. A digest of the protocol:
as §5

In data set [21] the target is T2, Acetylcholinesterase. The data set can be described thus: Inhibition of human acetylcholinesterase using […] as substrate preincubated for 4.5 mins followed by substrate addition measured after 2.5 mins by Ellman's spectrophotometric method. The method in brief: as §4

Activity calls are given as the source filed them. The calls are words filed in the database; no cut-off is given here.

T2 sequence (P22303 whole entry): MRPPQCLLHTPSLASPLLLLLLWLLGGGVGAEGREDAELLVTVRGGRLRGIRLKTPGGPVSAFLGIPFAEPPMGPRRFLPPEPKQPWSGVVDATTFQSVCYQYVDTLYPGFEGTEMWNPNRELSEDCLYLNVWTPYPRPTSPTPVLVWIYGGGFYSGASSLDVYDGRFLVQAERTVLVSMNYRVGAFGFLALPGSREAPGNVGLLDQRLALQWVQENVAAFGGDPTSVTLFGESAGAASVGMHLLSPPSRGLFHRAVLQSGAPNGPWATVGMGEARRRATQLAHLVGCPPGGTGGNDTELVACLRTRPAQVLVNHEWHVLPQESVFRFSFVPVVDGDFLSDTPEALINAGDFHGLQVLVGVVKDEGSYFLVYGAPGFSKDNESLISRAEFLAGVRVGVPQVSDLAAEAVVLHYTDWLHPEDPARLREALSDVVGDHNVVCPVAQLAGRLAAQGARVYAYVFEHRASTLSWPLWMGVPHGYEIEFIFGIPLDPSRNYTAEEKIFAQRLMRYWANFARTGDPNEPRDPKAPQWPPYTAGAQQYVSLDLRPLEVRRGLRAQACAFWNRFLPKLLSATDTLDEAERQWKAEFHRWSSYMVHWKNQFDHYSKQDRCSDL
T1 sequence (P81908 whole entry): as the sequence (P81908 whole entry) above
Sequence of Cholinesterase (Homo sapiens, UniProt P06276) (P06276 whole entry): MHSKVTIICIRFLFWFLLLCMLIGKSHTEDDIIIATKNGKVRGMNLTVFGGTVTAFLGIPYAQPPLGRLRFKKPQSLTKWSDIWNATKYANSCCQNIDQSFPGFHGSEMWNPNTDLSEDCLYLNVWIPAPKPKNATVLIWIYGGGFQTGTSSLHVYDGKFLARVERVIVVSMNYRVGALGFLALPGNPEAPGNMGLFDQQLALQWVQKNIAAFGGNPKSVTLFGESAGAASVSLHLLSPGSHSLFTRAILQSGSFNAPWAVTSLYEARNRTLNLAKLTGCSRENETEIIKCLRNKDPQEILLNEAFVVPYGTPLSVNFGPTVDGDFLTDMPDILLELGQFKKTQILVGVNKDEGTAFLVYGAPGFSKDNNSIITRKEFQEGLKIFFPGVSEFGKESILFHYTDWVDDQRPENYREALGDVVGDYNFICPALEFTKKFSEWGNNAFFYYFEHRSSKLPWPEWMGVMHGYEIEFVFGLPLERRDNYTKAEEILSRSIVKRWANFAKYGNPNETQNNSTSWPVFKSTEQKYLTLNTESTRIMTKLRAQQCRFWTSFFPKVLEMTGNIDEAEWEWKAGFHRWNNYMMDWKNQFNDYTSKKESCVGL

As for `CCCCCCCNC(=O)Oc1ccc2c(c1)CN(C)C(c1cccs1)N2C` (configuration not stated), the K in data set [1] was 0.14 min⁻¹; in data set [5] it was 0.14 h⁻¹; in data set [6] it was 14.3 nM. Besides, the IC50 came out at 14 nM in data set [2] and 13 nM in data set [8]. Besides, the T1/2 in data set [3] was 5 h. Also, the Ratio in data set [4] was determined as 9.79 µM⁻¹ min⁻¹. In addition, in data set [7], the outcome was Active. Further, the viability at 24 h in data set [9] is over 80%. Also, the Activity in data set [10] is 0.2 equiv. This compound also displayed an inhibition in data set [11] of 0%.

Turning to `CCCCCCCNC(=O)Oc1ccc2c(c1)CN(C)C(c1cc[nH]c1)N2C` (configuration not stated), the IC50 in data set [2] is 23 nM; in data set [12], 852 nM.

Regarding `CCCCCCCNC(=O)Oc1ccc2c(c1)CN(Cc1ccccc1)C(c1ccccc1)N2C` (configuration not stated), the IC50 in [2] stood at 34 nM. Moreover, the results for the Activity result in [13] and in [10] were “Non-toxic” and 1.7 equiv, respectively. In addition, the result in [7] was Active. Moreover, the viability at 24 h in data set [9] was over 80%. Also, in data set [14], the inhibition is 17%.

For `CN1Cc2cc(O)ccc2N(C)C1c1ccc2ccccc2c1` (configuration not stated), the inhibition in data set [15] is 9%. Moreover, the IC50 in [16] was determined as 16500 nM.

`CN1c2ccc(O)cc2CN(Cc2ccccc2)C1c1ccccc1` (configuration not stated) displayed an inhibition in data set [15] of 16%. Besides, the result in [17] was inactive. In data set [16], this compound returned an IC50 of 14800 nM. The figures for the Activity entry in data set [18] and in [10] were “Non-toxic” and 3.9 equiv, respectively. Besides, the result in data set [19] and in [20] was Active.

For `COc1ccc(C2N(C)Cc3cc(O)ccc3N2C)cc1` (configuration not stated), the result in data set [17] was inactive. For the same compound, the IC50 in data set [16] came out at 39500 nM; in [21], 104000 nM. The figures for the Activity result in data set [18] and in [10] were “Non-toxic” and 3.7 equiv, respectively. In addition, the result in data set [19] was Active.

Take `CCCCCCCNC(=O)Oc1ccc2c(c1)CN(C)C(c1ccccc1)N2C` (configuration not stated): the K is 0.13 min⁻¹ in data set [1], 0.14 h⁻¹ in data set [5] and 226 nM in data set [6]. The compound also showed an IC50 in data set [2] of 106 nM. Further, the T1/2 in data set [3] came out at 5 h. Besides, in data set [4], the Ratio amounted to 0.57 µM⁻¹ min⁻¹. Moreover, the outcome in [7] was Active. Besides, the viability at 24 h in data set [9] was over 80%. Also, the Activity in [10] is 0.2 equiv. The compound further registered an inhibition in [11] of 4%.

For the compound `CNC(=O)Oc1ccc2c(c1)[C@]1(C)CCN(C)[C@@H]1N2C`, the K came out at 0.3 min⁻¹ in [1], 0.25 h⁻¹ in data set [5] and 280 nM in data set [6].

For the compound `CCCCCCCNC(=O)Oc1ccc2c(c1)CN(C)C(c1ccc(F)cc1)N2C` (configuration not stated), the K stood at 0.14 min⁻¹ in [1] and 24.5 nM in [6]. Further, the IC50 is 44 nM in data set [2] and 1610 nM in data set [12]. In addition, in [4], the Ratio is 5.71 µM⁻¹ min⁻¹.

By IC50 is commonly meant the concentration that inhibits the measured activity by half. The low end stands for greater potency, the high end for weaker potency. As a reminder, the inhibition is the percentage by which the read-out fell short of the control. Low readings indicate little suppression, high ones strong suppression.
